The record followed here is PubChem BioAssay AID602225 (Southern Research Specialized Biocontainment Screening …, 2012).

Inconclusive results are not listed. Active and inactive are the calls of the source.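 How the source made its calls: active means viability below 80% at one or more tested concentrations, meaning the compound is toxic to the cells; inconclusive means replicate runs disagree on whether viability fell below 80%; inactive means viability of 80% or more at every dose.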

The test system of one assay is Vero E6 viability, CellTiter-Glo luminescence, 72 h. Kind of assay: viability of Vero E6 cells under compound – set 2, cytotoxicity control for PfM18AAP inhibitor project, dose response (AID 602225).
Details: not given
The gist of the method: (§1)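 Assay system – Vero E6 cells · Quantity – 3000 cells/well · Compound – 10 points, 2-fold steps · Timing – 72 h compound treatment, 37 °C · Signal – CellTiter-Glo luminescence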
Regarding `COc1ccc(CCN(C)c2c3ccccc3nc3ccccc23)cc1OC`, the half-maximal cytotoxic concentration (CC50) (in general, the concentration giving 50% cytotoxicity) was 27.8 µM.

Regarding `COc1ccc(CCNC(c2ccccc2)c2ccccc2)cc1OC`, the half-maximal cytotoxic concentration (CC50) was 32.6 µM.

As for `Oc1ccc(CCNc2c3ccccc3nc3ccccc23)cc1O`, the CC50 is 30.9 µM.

Regarding `CCc1ccc(NC(=O)Cc2nc(-c3ccc(O)c(O)c3)cs2)cc1`, the half-maximal cytotoxic concentration (CC50) was 28.7 µM.

`COc1ccc(CCNc2c3ccccc3nc3ccccc23)cc1OC`: the CC50 was 13.9 µM.

Tested on in the next assay: not listed separately
Described as above. The note with it: Vero E6 viability, CellTiter-Glo luminescence, 72 h; at 50 µM (top of the series). Summed up: as §1
For `Oc1ccc(-c2csc(Nc3ncccn3)n2)cc1O`, the viability (commonly a read-out of living cells in per cent, often relative to untreated cells) was 90.7% (inactive).

For the compound `CN1CCN(CCc2ccc(O)c(O)c2)CC1`, the viability was 103% (inactive).

For `Oc1ccc(CCNc2ccnc3ccccc23)cc1O`, the viability is 100% (inactive).

For `COc1ccc(CCCN2CCN(C)CC2)cc1OC`, the viability is 100% (inactive).

As for `CN1CCN(CCCc2ccc(O)c(O)c2)CC1`, the viability was 93.4% (inactive).

`CN1CCN(c2nc(-c3ccc(O)c(O)c3)cs2)CC1`: the viability was 102% (inactive).
